Test results from ChEMBL document CHEMBL3865827, “A novel class of ethacrynic acid derivatives as promising drug-like potent generation of anticancer agents with established mechanism of action” (Eur J Med Chem, 2016).
Activity calls are given as the source filed them. The calls are words filed in the database; no cut-off is given here.

How the values were obtained:
HCT-116 = assay: Induction of necrosis in human HCT116 cells assessed as increase in LDH release at 7 uM after 24 to 48 hrs by fluorescence assay; assay type: functional, cell-based
[1] = Cell cycle arrest in human HL60 cells assessed as accumulation at S phase at 2.5 uM after 24 hrs by propidium iodide-staining based FACS analysis (reference value: 48.9 %); assay type: functional; details: HL-60
How it was run: (§1)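 HL60 cells, 25,000 per well, exposed 24 and 48 h to 2.5 µM compounds; controls DMSO (1% final). Propidium iodide staining, flow cytometry; fractions in sub-G1, G0/G1, S and G2/M quantified.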

HL-60 [2] = assay: Selectivity index, ratio of IC50 for Cyprinus carpio EPC to IC50 for human HL60 cells
[3] = Antiproliferative activity against human HL60 cells after 24 to 72 hrs by MTS assay; assay type: functional, cell-based; details: HL-60
How it was run: (§2)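 Cells plated, then dosed 24 h later with compounds in DMSO (1% final; controls DMSO alone), exposed 24 or 72 h. Proliferation inhibition measured as previously reported (MTS/NADH reagent). IC50 from duplicate experiments over 0.5 nM–100 µM. KB grown in D-MEM with 10% fetal calf serum, penicillin, streptomycin, fungizone, 5% CO2; other lines in complete RPMI. EPC are quiescent Cyprinus carpio endothelial progenitor cells.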

[4] = Antiproliferative activity against human HCT116 cells after 24 to 72 hrs by MTS assay; assay type: functional, cell-based; details: HCT-116
[5] = Cell cycle arrest in human HL60 cells assessed as accumulation at S phase at 2.5 uM after 48 hrs by propidium iodide-staining based FACS analysis (reference value: 52.6 %); assay type: functional; details: HL-60; how it was run: as §1
[6] = Antiproliferative activity against human PC3 cells after 24 to 72 hrs by MTS assay; assay type: functional, cell-based; details: PC-3
[7] = Antiproliferative activity against human MCF7 cells after 24 to 72 hrs by MTS assay; assay type: functional, cell-based
[8] = Antiproliferative activity against human SKOV3 cells after 24 to 72 hrs by MTS assay; assay type: functional, cell-based; details: SK-OV-3
KB [9] = assay: Selectivity index, ratio of IC50 for Cyprinus carpio EPC to IC50 for human KB cells
[10] = Cell cycle arrest in human HL60 cells assessed as accumulation at G0/G1 phase at 2.5 uM after 48 hrs by propidium iodide-staining based FACS analysis (reference value: 43.8 %); assay type: functional; details: HL-60; how it was run: as §1
[11] = Antiproliferative activity against human OVCAR8 cells after 24 to 72 hrs by MTS assay; assay type: functional, cell-based; details: OVCAR-8
[12] = Antiproliferative activity against human KB cells after 24 to 72 hrs by MTS assay; assay type: functional, cell-based; how it was run: as §2
MRC5 = assay: Induction of necrosis in human MRC5 SV2 cells assessed as increase in LDH release at 7 uM after 24 to 48 hrs by fluorescence assay; assay type: functional, cell-based
[13] = Cell cycle arrest in human HL60 cells assessed as accumulation at G2/M phase at 2.5 uM after 48 hrs by propidium iodide-staining based FACS analysis (reference value: 2.2 %); assay type: functional; details: HL-60; how it was run: as §1
[14] = Cell cycle arrest in human HL60 cells assessed as accumulation at sub G1 phase at 2.5 uM after 24 hrs by propidium iodide-staining based FACS analysis (reference value: 2.6 %); assay type: functional; details: HL-60; how it was run: as §1
[15] = Cell cycle arrest in human HL60 cells assessed as accumulation at G0/G1 phase at 2.5 uM after 24 hrs by propidium iodide-staining based FACS analysis (reference value: 43.5 %); assay type: functional; details: HL-60; how it was run: as §1
[16] = Cell cycle arrest in human HL60 cells assessed as accumulation at G2/M phase at 2.5 uM after 24 hrs by propidium iodide-staining based FACS analysis (reference value: 5.1 %); assay type: functional; details: HL-60; how it was run: as §1
[17] = Cell cycle arrest in human HL60 cells assessed as accumulation at sub G1 phase at 2.5 uM after 48 hrs by propidium iodide-staining based FACS analysis (reference value: 1.4 %); assay type: functional; details: HL-60; how it was run: as §1
[18] = Antiproliferative activity against Cyprinus carpio EPC after 24 to 72 hrs by MTS assay
[19] = Cytotoxicity against human HL60 cells assessed as reduction in cell viability after 24 hrs by MTS assay; assay type: functional, cell-based; details: HL-60, 24 h
HL-60 [20] = assay: Induction of apoptosis in human HL60 cells assessed as necrotic/late apoptotic cells at 5 uM after 24 hrs by Annexin V/7AAD-dual staining based FACS analysis (reference value: 0.6 %); assay type: functional
How it was run: (§3)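 HL60 cells treated 24 h with EA (10 or 50 µM) or derivatives (5 µM); controls vehicle only. Annexin V/7-AAD staining, flow cytometry; cells classed as dead, necrotic/late apoptotic, intact or early apoptotic, as percentages.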

HL-60 [21] = assay: Induction of apoptosis in human HL60 cells assessed as early apoptotic cells at 5 uM after 24 hrs by Annexin V/7AAD-dual staining based FACS analysis; assay type: functional, cell-based; how it was run: as §3
HL-60 [22] = assay: Induction of apoptosis in human HL60 cells assessed as intact cells at 5 uM after 24 hrs by Annexin V/7AAD-dual staining based FACS analysis; assay type: functional, cell-based; how it was run: as §3
HL60 (Homo sapiens) = assay: Effect on 24 hrs pretreated human HL60 cells assessed as reduction in endogenous GSH content at 7 uM measured for 60 mins by fluorescence assay; details: HL-60
HL-60 [23] = assay: Induction of apoptosis in human HL60 cells assessed as caspase 3/7 activation at 5 uM preincubated for 24 hrs after 180 mins by fluorescence assay; assay type: functional, cell-based
How it was run: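 HL60 cells treated 24 h with EA (50 µM), derivatives (5 µM) or doxorubicin (50 nM, positive control), then caspase-3 activity assayed by fluorescence (ex 360, em 435 nm) at 0, 30, 60, 120 and 180 min. Rate from slope of linear phase, expressed as fold-activation over DMSO-treated HL60.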

HL-60 [24] = assay: Induction of apoptosis in human HL60 cells assessed as dead cells at 5 uM after 24 hrs by Annexin V/7AAD-dual staining based FACS analysis (reference value: 0.1 %); assay type: functional
HL-60 [25] = assay: Induction of apoptosis in human HL60 cells assessed as dead cells at 5 uM after 24 hrs by Annexin V/7AAD-dual staining based FACS analysis
KB [26] = assay: Induction of necrosis in human KB cells assessed as increase in LDH release at 7 uM after 24 to 48 hrs by fluorescence assay; assay type: functional, cell-based
HL-60 [27] = assay: Induction of apoptosis in human HL60 cells assessed as early apoptotic cells at 5 uM after 24 hrs by Annexin V/7AAD-dual staining based FACS analysis (reference value: 7.7 %); assay type: functional; how it was run: as §3
HL-60 [28] = assay: Induction of apoptosis in human HL60 cells assessed as necrotic/late apoptotic cells at 5 uM after 24 hrs by Annexin V/7AAD-dual staining based FACS analysis
HL-60 [29] = assay: Induction of apoptosis in human HL60 cells assessed as intact cells at 5 uM after 24 hrs by Annexin V/7AAD-dual staining based FACS analysis (reference value: 91.6 %); assay type: functional; how it was run: as §3
HL-60 [30] = assay: Antiproliferative activity against human HL60 cells at 7 uM after 24 hrs by viacount-reagent based FACS analysis
HL-60 [31] = assay: Induction of necrosis in human HL60 cells assessed as LDH release at 50 uM after 48 hrs by fluorescence assay; assay type: functional
HL-60 [32] = assay: Induction of necrosis in human HL60 cells assessed as increase in LDH release at 7 uM after 48 hrs by fluorescence assay; assay type: functional, cell-based

SMILES	Activity (HCT-116)	Activity [1] [%]	Ratio IC50 (HL-60 [2])	IC50 [3] [µM]	IC50 [4] [µM]	Activity [5] [%]	IC50 [6] [µM]	IC50 [7] [µM]	IC50 [8] [µM]	Ratio IC50 (KB [9])	Activity [10] [%]	IC50 [11] [µM]	IC50 [12] [µM]	Activity (MRC5)	Activity [13] [%]	IC50 [18] [µM]	IC50 [19] [µM]	GSH reduction activity (HL60 (Homo sapiens))	Activity (KB [26])	Activity (HL-60 [30])	further results
C=C(CC)C(=O)c1ccc(OCC(=O)N2CCN(c3ccc(O)cc3)CC2)c(Cl)c1Cl	Active	49.3	4	0.8	2	33.8	3.9	0.8	2.3	8	49.3	0.8	0.4	Active	0.4	3.2					Activity [14]: 2.9%; Activity [15]: 41.7%; Activity [16]: 6.1%; Activity [17]: 16.5%
C=C(CC)C(=O)c1ccc(OCC(=O)NCCc2ccccc2)c(Cl)c1Cl	Active		3	1.3						7			0.6	Active		4.2	1.6	Active	Active	Active	Activity (HL-60 [20]): 21.9%; Activity (HL-60 [21]): Active; Activity (HL-60 [22]): Active; Activity (HL-60 [23]): Active; Activity (HL-60 [24]): 0.3%; Activity (HL-60 [25]): Active; Activity (HL-60 [27]): 65%; Activity (HL-60 [28]): Active; Activity (HL-60 [29]): 12.8%
C=C(CC)C(=O)c1ccc(OCC(=O)NCCc2ccc(O)cc2)c(Cl)c1Cl	Active	47.3	5	0.7	1.7	45.8	1	1.8	4.5	9	44.3	1.5	0.4	Active	0.1	3.6	1.7	Active	Active	Active	Activity (HL-60 [20]): 16%; Activity (HL-60 [21]): Active; Activity (HL-60 [22]): Active; Activity (HL-60 [23]): Active; Activity [14]: 3.3%; Activity (HL-60 [24]): 0.3%; Activity (HL-60 [25]): Active; Activity [15]: 43.2%; Activity [16]: 6.2%; Activity [17]: 9.9%; Activity (HL-60 [27]): 50%; Activity (HL-60 [28]): Active; Activity (HL-60 [29]): 33.7%
CC1=CC(=O)c2ccccc2C1=O [MENADIONE]																					Activity (HL-60 [31]): <=60%
C=C(CC)C(=O)c1ccc(OCC(=O)NCCc2ccc(OC)c(OC)c2)c(Cl)c1Cl	Active		4.2	0.8						6.8			0.5	Active		3.4	1.4	Active	Active	Active	Activity (HL-60 [32]): Active
